Experimental data published in PMC4201501 (Journal of chromatography. B, Analytical technologies in …, 2014).
Like-named read-outs stand apart in the source and are kept apart here.

Columns and labels:
[1] = Stability of SP-141 in mouse plasma; type: in vitro ADME; details: for percentage of intact compound remaining after three freeze-thaw cycles: three freeze-thaw cycles (-20°C/room temperature)
[2] = tested on: human breast and pancreatic cancers; details: cited from earlier work
[3] = Stability of stock solutions at room temperature; type: physicochemical; details: stock solution in acetonitrile, room temperature (25°C), at least 24 h
Procedure, shortened: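 Primary stock solutions (10 mM in acetonitrile) of test compound and internal standard were held at room temperature (25°C) for 6, 12 and 24 h before analysis.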

[4] = type: in vivo, CD-1 mice; details: CD-1, mouse, plasma, 40 mg/kg
MDM2 protein = details: cited from earlier work
[5] = Autosampler stability of extracted plasma samples; type: physicochemical, mouse; details: extracted plasma sample, 4°C, 36 h
Procedure, shortened: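 Extracted mouse-plasma QC samples (1.94, 81.0, 129.6 ng/mL; IS 16.2 ng/mL) were prepared by n-hexane–dichloromethane–2-propanol (20:10:1) extraction, dried under nitrogen at 40°C, and reconstituted in ACN–water 50:50. They were injected immediately (time 0), then re-injected after 36 h at 4°C in the autosampler. Quantitation was by C18 gradient LC–positive ESI MRM, as percentage of intact compound versus time 0.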

COc1ccc2[nH]c3c(-c4cccc5ccccc45)nccc3c2c1 [SP-141, 6-methoxy-1-(naphthalen-1-yl)-9H-pyrido[3,4-b]indole]
percentage of intact compound remaining after three freeze-thaw cycles ([1]; 1.94 ng/mL): 96.4% ± 0.6% | percentage of intact compound remaining after three freeze-thaw cycles ([1]; 81.0 ng/mL): 96.2% ± 2.4% | percentage of intact compound remaining after three freeze-thaw cycles ([1]; 129.6 ng/mL): 99.3% ± 2.5% | compound remained intact after 24-h storage ([1]; 4°C, 24 h, all QC concentrations): more than 95.3% | stability in plasma at room temperature ([1]; 25°C, up to 24 h, prior to extraction): relatively stable | compound remaining after 24-h incubation ([1]; 37°C, 24 h, all QC concentrations): more than 83.0% | intact drug remained after storage for 4 weeks ([1]; −80°C, 4 weeks, all concentrations tested): more than 92.2% | potency against human breast and pancreatic cancers [2]: high potency | toxicity at doses leading to tumor regression [2]: without any observable toxicity | stability of stock solution [3]: stable | AUC(0-inf) ([4]; ip): 13200 ng·h/mL | AUC(0-t) ([4]; ip): 12600 ng·h/mL | Cmax ([4]; ip): 4420 ng/mL | Tmax ([4]; ip): 10 min | concentration at 10 min ([4]; ip): 4420 ng/mL | concentration at 24 h ([4]; ip): < 150 ng/mL | half-life ([4]; ip): 107 min | AUC(0-inf) ([4]; iv): 8540 ng·h/mL | AUC(0-t) ([4]; iv): 8340 ng·h/mL | Cmax ([4]; iv): 5530 ng/mL | concentration at 5 min ([4]; iv): 5530 ng/mL | concentration at 24 h ([4]; iv): < 20 ng/mL | half-life ([4]; iv): 58.8 min | binding to the MDM2 protein (MDM2 protein): directly binds | percentage of intact compound in the autosampler ([5]; 1.94 ng/mL): 96.3% ± 2.7% | percentage of intact compound in the autosampler ([5]; 81.0 ng/mL): 98.5% ± 3.1% | percentage of intact compound in the autosampler ([5]; 129.6 ng/mL): 96.8% ± 0.6%

COc1ccc2c(c1)[nH]c1c(-c3ccc4ccccc4c3)nccc12 [SP-157, 7-methoxy-1-(naphthalen-2-yl)-9H-pyrido[3,4-b]indole, reference compound]
stability of stock solution [3]: stable
